Screens (PubChem BioAssay)
HSF1 activator: increases HSF-1 driven luciferase reporter signal. hit rate 1.7% among 300,000. NIH3T3-HGL HSF-1 luciferase reporter, MG132, 8 h; 100% = twice DMSO control signal. activation, % at 9 µM;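 active = mean replicate activation of at least 50% with a set share of replicates each reaching 50%; inconclusive = only one of those two conditions met; inactive = mean below 50% and too few replicates reaching it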
HSP90 refold inh: HSP90 refolding inhibition in rabbit reticulocyte lysate; luciferase refolding luminescence, 3 h; inhibition, % at 5.6 µM; hit rate 0.91% among 290,000; AID 1789;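 active = inhibition above the screen-wide mean plus 3 SD, computed separately per campaign, cut at about 16% in these data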;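 also: inhibitors lower the luminescence because luciferase stays unfolded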
HCV NS3 hel inh: inhibitors of Hepatitis C virus NS3 helicase; AID 1800; NS3 helicase DNA unwinding, Cy5 molecular beacon fluorescence; inhibition, % at 10.9 µM; hit rate 0.56% among 290,000;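 active = inhibition above the mean of all tested compounds plus 3 SD, set per campaign, cut at about 35% in these data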
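test system = hepatitis C virus NS3 helicase domain fragment enzyme | reagent = annealed dual-labelled DNA beacon duplex, ATP-started | times = 1 h at 25 °C | detection = Cy5 fluorescence, 0 and 60 min reads | read-out basis = percent inhibition from t60/t0 fluorescence ratio | control set = DMSO and thioflavine S | replication = one well per compound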
Hep lipid drop: modulators of hepatic lipid droplet formation; hit rate 0.4% among 240,000; AML12 mouse hepatocytes, oleate lipid droplets, BODIPY imaging; inhibition, % at 6.5 µM;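 active = lipid droplet intensity inhibited by at least 50%, with more than 500 cells counted; inconclusive = wells with under 300 cells, treated as cytotoxic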
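Material – mouse AML12 hepatocyte cell line, fixed after treatment · Compound dosing – one dose, 6.5 µM compound · Times – compound with oleate, overnight · Measured by – Image-based BODIPY and DAPI two-channel analysis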
HSF1 inhib: HSF1 inhibition; NIH3T3-HGL HSE-luciferase, MG132-induced, luminescence 8 h; hits give low values; activity change, negative = inhibition, % at 7.5 µM (by protocol); hit rate 0.77% among 300,000; AID 2098;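 active = more than half of replicate wells show activity change below -50%, luminescence cut by over half; inconclusive = some wells, but at most half, below -50%; inactive = no replicate well below -50%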;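 also: luciferase reports HSF-1 transcriptional activity via heat shock element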
Hits are given with their value; . = inactive; ? = inconclusive; / = no result given; ! = not active in a repeat. This is a sample that favours compounds with a hit; in the whole collection about 3.8% have one here.

SMILES	HSF1 activator	HSP90 refold inh	HCV NS3 hel inh	Hep lipid drop	HSF1 inhib
CCCc1ccc2oc(C(=O)NCCN3CCCC(C(N)=O)C3)c(C)c2c1 (centres undefined)	.	.	.	.	.
CN(CC(=O)Nc1ccc(N2CCOCC2)cc1)Cc1c(O)ccc2ccccc12	198	.	.	.	.
O=S(=O)(CCc1nc2ccccc2[nH]1)c1ccc(Cl)cc1	.	.	.	.	-89
COc1ccc(NC(=S)Nc2ccc(Oc3ccccc3)cc2)cc1	.	.	.	/	-65
N/C(=C\C(=O)c1cc(Cl)ccc1O)C(Cl)(Cl)Cl	209	.	.	.	.
CC(=O)NCCn1c(C)cc2ccccc21	.	/	/	.	.
Cc1ccc(C(=O)O/N=C(\N)Cc2cccs2)c(Cl)c1	.	.	.	.	.
Cc1cc(N2CCN(c3ccc(F)cc3)CC2)nc2cc(O)ccc12	.	.	.	/	-55
CCOC(=O)c1sc(NC(=O)Nc2ccccc2Cl)cc1C	.	.	.	.	.
COc1ccc2occ(C(=O)c3cccs3)c2c1	78	.	.	/	.
CC(=O)c1ccc(N2C(=O)C3C(C2=O)C(C(=O)c2ccc(Cl)cc2)N2CCCC32)cc1 (centres undefined)	/	.	.	.	/
COc1cc(CN2CCC(N3CCC(C(=O)N4CCCC4)CC3)CC2)cc2c1OCO2	.	.	.	.	.
COC(=O)C1=NN(C(=O)c2ccc(C)cc2)C(O)(c2ccc(Cl)cc2)C1 (centres undefined)	147.4	.	.	/	.
CCCCCC1(C(=O)OCC)CC(CSC(=N)N)OC1=O (centres undefined)	/	.	.	.	/
Cc1noc(/C=C/N(C)C)c1S(=O)(=O)N1CCN(c2ccc(F)cc2)CC1	.	.	.	.	-62
CCn1c(C)c(/C=N/Nc2nc3ccccc3s2)c2ccccc21	53.2	.	.	/	.
CCCc1ccc2oc(C(=O)NCCN3CCCC(O)C3)c(C)c2c1 (centres undefined)	62	.	.	.	.
COc1ccccc1CNC(=O)CSc1ccc(-c2cccc([N+](=O)[O-])c2)nn1	.	.	.	.	.
Cc1ccccc1/C=C\c1nc2ccccc2c(=O)[nH]1	121.6	.	.	.	.
Cc1cccc(NC(=S)NCCc2ccc3c(c2)OCCO3)c1C	.	.	.	.	.
CCOc1ccc(-c2nc(CSCC(=O)N3CCN(c4cccc(OC)c4)CC3)c(C)o2)cc1	.	24	.	/	.
Cc1cc(C(=O)COC(=O)c2ccc([N+](=O)[O-])o2)c(C)n1CC1CCCO1 (centres undefined)	.	.	.	.	.
CCOC(=O)C(=CNc1ccc(C#N)cc1)C(=O)OCC	59.8	.	.	.	.
Cc1noc(C)c1CSCC(=O)Nc1ccc(OC(F)F)c(Cl)c1	.	/	/	/	.
Cc1cc2nc(Sc3c([N+](=O)[O-])nc(C)n3Cc3ccccc3)[nH]c2cc1C	95	.	.	.	.
SMILES	HSF1 activator	HSP90 refold inh	HCV NS3 hel inh	Hep lipid drop	HSF1 inhib
CCOC(=O)/C(=C\c1ccc([N+](=O)[O-])o1)NC(=O)c1ccccc1	.	.	.	.	.
CCOC(=O)Cn1nnnc1C(C(C)C)N(Cc1cc2c(C)cc(C)cc2[nH]c1=O)C1CCCC1 (centres undefined)	123	.	.	.	.
Cc1nc([N+](=O)[O-])cn1CC(=O)c1ccc(OC(F)(F)F)cc1	.	.	.	/	.
COCCCC/C(=N\OCCN)c1ccc(C(F)(F)F)cc1	.	.	.	.	-81.3!
CC(C)c1ccccc1NC(=O)COC(=O)c1cc(=O)[nH]c(=O)[nH]1	.	.	.	.	.
CC1(C)Cc2c(sc(NC(=O)c3ccc4ncsc4c3)c2C(N)=O)C(C)(C)N1	.	.	.	.	-53
CCOc1cc(CNc2ccc(N3CCCCC3)cc2)cc(Br)c1OCC(=O)NC(C)(C)C	.	.	.	.	.
CCCC(C)NS(=O)(=O)c1ccccc1 (centres undefined)	.	.	.	/	-59
CCc1ccc(C2=NNC(=Nc3cccc(S(=O)(=O)N(C)C)c3)SC2)cc1	.	.	.	.	-77
O=S(=O)(Nc1nc2ccccc2nc1N1CCc2ccccc2C1)c1ccc(Br)cc1	/	17	.	.	/
COc1cc(/C=N/N=C/c2c[nH]c(=O)c(C#N)c2Nc2ccccc2)ccc1O	.	.	.	.	.
CCOc1ccc2noc3c2c1C(=O)c1ccccc1-3	.	.	.	.	.
COc1cccc(NC(=O)N2CCC(NC(=O)c3ccco3)CC2)c1	.	.	.	.	.
O=C(CN1C(=O)c2ccccc2S1(=O)=O)c1ccccc1F	.	.	.	.	-52
Cc1nc2ccc(NC(=O)CCS(=O)(=O)c3ccccc3)cc2s1	.	.	.	.	.
CCCC(=O)Nc1c(C)n[nH]c1C	.	.	.	/	.
Cc1nc([N+](=O)[O-])c(N2CCN(Cc3ccccc3)CC2)n1Cc1ccccc1	.	.	.	.	.
CCOC(=O)CC(NS(=O)(=O)c1ccc(OC)c(OC)c1)c1cccc([N+](=O)[O-])c1 (centres undefined)	.	.	.	.	.
COc1cccc(OC)c1C(=O)NNC(=O)c1cccc(COc2ccc3c(c2)CCC3)c1	.	.	.	/	-57
Cc1c(Cl)cccc1NC(=O)Nc1cnccn1	.	.	.	.	-64
C=CCNc1nc2ccccc2nc1NS(=O)(=O)c1ccc(OC)cc1	.	.	.	.	.
CC(/C=N/NC(=O)c1cccc(F)c1)=C\c1ccccc1	83	.	.	.	.
O=C(CCc1ccccc1)Nc1nc2c(F)cc(F)cc2s1	.	.	.	.	.
Cc1ccc(S(=O)(=O)N(C)C)cc1NC(=S)NC(C)CCCC(C)C (centres undefined)	57	.	.	.	.
NC(Cc1c[nH]c2ccccc12)C(=O)NCc1ccco1 (centres undefined)	.	.	.	.	.
SMILES	HSF1 activator	HSP90 refold inh	HCV NS3 hel inh	Hep lipid drop	HSF1 inhib
C(=N\C(/N=C/c1ccco1)c1ccco1)/c1ccco1	80.6	.	.	/	.
Cc1cc(C(=O)N2CCN(c3ccccc3)CC2)no1	.	.	.	/	.
Cn1c(CSc2ccccc2)c(C#N)c2ccccc21	90	.	.	/	.
COc1ccc2c(=O)c(N3C(=O)c4ccccc4C3=O)coc2c1	.	.	.	.	.
CSc1cccc(NC(=O)c2cccc3cccnc23)c1	54	.	.	.	.
COc1ccc(NC(=O)C(C)Sc2nnc3c4c(nc(-c5ccc(OC)cc5)n23)CC(C)(C)OC4)cc1 (centres undefined)	.	.	.	52	.
Cc1nn(-c2ccccc2Cl)c(Cl)c1/C=N/Nc1nc2ccccc2s1	.	.	.	.	-83.9
CCn1cc(-c2csc(N)n2)c(C)n1	.	.	.	.	.
O=[N+]([O-])c1ccc(COc2cccc3cccnc23)cc1	59	.	.	.	.
CCOC(=O)c1c(-c2ccc(C)o2)csc1NC(=O)CSc1nncs1	95	.	.	/	.
Cc1ccc(SCc2c(C#N)c3ccccc3n2C)cc1	.	.	.	.	.
CCN1CCN(C(=O)c2cc(COc3ccc(C(C)=O)cc3OC)on2)CC1	.	.	.	.	.
C/C(CC(=O)Nc1cc(C)ccn1)=N\NC(=O)c1cccc(F)c1	.	.	.	.	.
